# In ChEMBL document CHEMBL4257575, “Discovery of Novel Flavonoid Dimers To Reverse Multidrug Resistance Protein 1 (MRP1, ABCC1) Mediated Drug Resistance in Cancers Using a High Throughput Platform with "Click Chemistry"” (J Med Chem, 2018):
# Key:
# Assay type in all cases: cell-based
# [1] = biological target: T1, Multidrug resistance-associated protein 1 (Homo sapiens, UniProt P33527); assay: Inhibition of MRP1 in human 2008/MRP1 cells assessed as potentiation of doxorubicin-induced cytotoxicity by measuring cell survival at 2 uM after 5 days by MTS assay relative to control; settings: 120 h
# T1 sequence (P33527 whole entry): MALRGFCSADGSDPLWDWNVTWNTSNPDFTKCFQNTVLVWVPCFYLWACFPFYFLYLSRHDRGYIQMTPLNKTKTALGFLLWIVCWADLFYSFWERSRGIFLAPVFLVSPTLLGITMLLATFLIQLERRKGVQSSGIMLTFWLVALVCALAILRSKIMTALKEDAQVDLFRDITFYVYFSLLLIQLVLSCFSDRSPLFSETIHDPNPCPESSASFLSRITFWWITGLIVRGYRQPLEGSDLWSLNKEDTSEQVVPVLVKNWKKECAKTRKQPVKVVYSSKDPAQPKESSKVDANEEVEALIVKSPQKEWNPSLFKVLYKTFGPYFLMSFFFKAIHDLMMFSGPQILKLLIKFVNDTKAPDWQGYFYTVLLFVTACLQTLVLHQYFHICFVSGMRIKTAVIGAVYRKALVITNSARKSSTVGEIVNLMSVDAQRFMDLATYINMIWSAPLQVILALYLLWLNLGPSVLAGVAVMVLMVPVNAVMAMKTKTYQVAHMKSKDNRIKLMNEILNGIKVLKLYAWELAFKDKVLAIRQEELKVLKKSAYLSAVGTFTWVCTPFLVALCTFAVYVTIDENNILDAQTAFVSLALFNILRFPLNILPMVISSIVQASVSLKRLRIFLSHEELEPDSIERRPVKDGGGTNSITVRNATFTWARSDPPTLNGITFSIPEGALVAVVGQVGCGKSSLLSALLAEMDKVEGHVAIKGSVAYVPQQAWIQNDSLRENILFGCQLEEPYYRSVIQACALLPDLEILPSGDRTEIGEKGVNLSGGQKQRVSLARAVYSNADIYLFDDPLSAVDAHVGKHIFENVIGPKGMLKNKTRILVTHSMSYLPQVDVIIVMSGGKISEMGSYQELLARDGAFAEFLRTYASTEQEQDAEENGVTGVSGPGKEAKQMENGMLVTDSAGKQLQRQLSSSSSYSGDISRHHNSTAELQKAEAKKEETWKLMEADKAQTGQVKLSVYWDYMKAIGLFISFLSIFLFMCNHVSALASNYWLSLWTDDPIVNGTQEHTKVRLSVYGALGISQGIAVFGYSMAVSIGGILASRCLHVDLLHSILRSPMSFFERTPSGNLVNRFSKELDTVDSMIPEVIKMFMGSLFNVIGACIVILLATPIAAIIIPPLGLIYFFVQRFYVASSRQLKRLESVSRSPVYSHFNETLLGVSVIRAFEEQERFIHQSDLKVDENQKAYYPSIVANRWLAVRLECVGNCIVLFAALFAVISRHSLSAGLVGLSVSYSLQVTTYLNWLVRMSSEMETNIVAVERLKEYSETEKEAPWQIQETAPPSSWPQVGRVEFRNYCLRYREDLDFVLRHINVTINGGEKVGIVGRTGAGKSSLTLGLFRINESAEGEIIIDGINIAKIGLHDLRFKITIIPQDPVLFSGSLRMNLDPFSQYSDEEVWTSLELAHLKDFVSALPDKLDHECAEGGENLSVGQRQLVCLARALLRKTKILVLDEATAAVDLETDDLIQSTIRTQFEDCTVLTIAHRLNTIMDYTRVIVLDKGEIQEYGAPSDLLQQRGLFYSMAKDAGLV
# Procedure, shortened: (§1)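 2008/MRP1 cells (retroviral human MRP1 transfectant; RPMI 1640, 10% FBS) at 4,000 per well, with 100 nM doxorubicin plus crude, unpurified click products in DMSO: 2 µM in the primary screen, 1 µM in the secondary. Incubated 5 days at 37 °C. MTS/PMS added for 2 h at 37 °C, absorbance read at 490 nm. % survival is relative to wells without DOX or product. Run in triplicate, at least three experiments.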
# [2] = Cytotoxicity against human 2008/MRP1 cells assessed as cell survival at 2 uM after 5 days by MTS assay relative to control; settings: read-out: Survival
# [3] = biological target: T1, Multidrug resistance-associated protein 1; assay: Inhibition of MRP1 in human 2008/MRP1 cells assessed as potentiation of doxorubicin-induced cytotoxicity by measuring cell survival at 1 uM after 5 days by MTS assay relative to control; settings: 120 h; procedure, shortened: as §1
Compound,Survival [1] [%],"viability at 120 h, 2 µM [2] [%]",Survival [3] [%]
O=C1c2ccccc2C(=O)N1CCc1cn(CCOCCOCCOc2ccc3c(=O)cc(-c4ccccc4)oc3c2)nn1,41,23,
O=c1cc(-c2ccc(OCCCc3cn(CCOCCOc4cccc(-c5oc6ccccc6c(=O)c5OCc5ccccc5)c4)nn3)cc2)oc2cc(F)ccc12,45,99,55
Cc1ccc2oc(-c3ccc(OCCCCc4cn(CCOCCOCCOc5ccc6c(=O)cc(-c7ccccc7)oc6c5)nn4)cc3)cc(=O)c2c1,33,89,65
O=c1cc(-c2ccccc2)oc2cc(OCCOCc3cn(CCOCCOc4ccc(-c5oc6ccccc6c(=O)c5OCc5ccccc5)cc4)nn3)ccc12,46,85,56
O=C1c2ccccc2C(=O)N1CCc1cn(CCOCCOc2ccc(-c3cc(=O)c4ccccc4o3)cc2)nn1,37,18,
O=c1cc(-c2ccc(OCCCc3cn(CCOCCOc4ccc5c(=O)cc(-c6ccccc6)oc5c4)nn3)cc2)oc2ccccc12,39,39,
COc1cccc(COc2c(-c3ccc(OCCCCc4cn(CCOCCOCCOc5ccc(-c6cc(=O)c7cc(C)ccc7o6)cc5)nn4)cc3)oc3ccccc3c2=O)c1,46,50,
COc1cccc(COc2c(-c3ccc(OCCCCc4cn(CCOCCOCCOc5ccc(-c6oc7ccccc7c(=O)c6OCc6ccccc6)cc5)nn4)cc3)oc3ccccc3c2=O)c1,33,53,
O=C(/C=C/c1ccc(OCCCCc2cn(CCOCCOc3ccc(-c4cc(=O)c5ccccc5o4)cc3)nn2)cc1)c1ccc(F)cc1O,42,90,66
O=C1c2ccccc2C(=O)N1CCc1cn(CCOCCOCCOc2ccc(-c3oc4ccccc4c(=O)c3OCc3ccccc3)cc2)nn1,34,16,
O=C(/C=C/c1ccc(OCCCCc2cn(CCOCCOc3ccc(-c4cc(=O)c5ccccc5o4)cc3)nn2)cc1)c1ccccc1O,39,83,56
O=C1c2ccccc2C(=O)N1CCc1cn(CCOc2cccc3c(=O)cc(-c4ccccc4)oc23)nn1,37,11,
COc1cccc(COc2c(-c3ccc(OCCCCc4cn(CCOCCOc5ccc(-c6cc(=O)c7ccccc7o6)cc5)nn4)cc3)oc3ccccc3c2=O)c1,40,63,
O=c1cc(-c2ccc(OCCCc3cn(CCOCCOc4ccc(-c5cc(=O)c6cc(F)ccc6o5)cc4)nn3)cc2)oc2ccccc12,39,43,
Cc1ccc2oc(-c3ccc(OCCCCc4cn(CCOCCOCCOc5ccc(-c6cc(=O)c7ccccc7o6)cc5)nn4)cc3)cc(=O)c2c1,39,68,
O=c1cc(-c2ccc(OCCCc3cn(CCOCCOCCOc4ccc5c(=O)cc(-c6ccccc6)oc5c4)nn3)cc2)oc2ccccc12,42,49,54
O=c1cc(-c2ccc(OCCCc3cn(CCOCCOCCOc4ccc(-c5oc6ccccc6c(=O)c5OCc5ccccc5)cc4)nn3)cc2)oc2ccccc12,45,39,62
O=C1c2ccccc2C(=O)N1CCc1cn(CCOCCOCCOc2ccc(-c3cc(=O)c4cc(F)ccc4o3)cc2)nn1,28,10,
O=c1cc(-c2ccc(OCCCc3cn(CCOCCOCCOc4ccc(-c5cc(=O)c6cc(F)ccc6o5)cc4)nn3)cc2)oc2ccccc12,46,44,
O=c1cc(-c2ccccc2)oc2cc(OCCCCc3cn(CCOCCOCCOc4ccc(-c5cc(=O)c6cc(F)ccc6o5)cc4)nn3)ccc12,47,92,59
COc1cccc(COc2c(-c3ccc(OCCOCCn4cc(COCCOc5ccc6c(=O)cc(-c7ccccc7)oc6c5)nn4)cc3)oc3ccccc3c2=O)c1,47,88,71
O=c1cc(-c2ccccc2)oc2cc(OCCN(Cc3ccccc3)Cc3cn(CCOCCOc4ccc(-c5oc6ccccc6c(=O)c5OCc5ccccc5)cc4)nn3)ccc12,49,82,53
COCOc1cc(OCc2ccccc2)c2c(=O)cc(-c3ccc(OCCCc4cn(CCOCCOc5ccc(-c6cc(=O)c7ccccc7o6)cc5)nn4)cc3)oc2c1,39,95,64
CCc1ccc(O)c(C(=O)/C=C/c2ccc(OCCCCc3cn(CCOCCOc4ccc(-c5cc(=O)c6ccccc6o5)cc4)nn3)cc2)c1,40,95,66
O=c1cc(-c2ccc(OCCCc3cn(CCOCCOCCOc4ccc(-c5oc6ccccc6c(=O)c5OCc5ccccc5)cc4)nn3)cc2)oc2cc(F)ccc12,37,97,53
O=C1c2ccccc2C(=O)N1CCc1cn(CCOCCOc2ccc(-c3cc(=O)c4cc(F)ccc4o3)cc2)nn1,39,14,
O=c1cc(-c2ccc(OCCOCCOCCn3cc(CN(Cc4ccccc4)Cc4cn(CCOCCOCCOc5ccc(-c6cc(=O)c7ccccc7o6)cc5)nn4)nn3)cc2)oc2ccccc12,29,49,

Compound,Survival [1] [%],"viability at 120 h, 2 µM [2] [%]",Survival [3] [%]
O=c1cc(-c2ccccc2)oc2cc(OCCOCCOCCn3cc(CCCOc4ccc(-c5cc(=O)c6cc(F)ccc6o5)cc4)nn3)ccc12,40,105,
O=C1c2ccccc2C(=O)N1CCc1cn(CCOCCOCCOc2ccc(-c3cc(=O)c4ccccc4o3)cc2)nn1,28,4,
O=c1[nH]c(-c2ccc(OCCCc3cn(CCOCCOc4ccc5c(=O)cc(-c6ccccc6)oc5c4)nn3)cc2)nc2ccccc12,49,65,70
O=C(/C=C/c1ccc(OCCCCc2cn(CCOCCOCCOc3ccc(-c4cc(=O)c5cc(F)ccc5o4)cc3)nn2)cc1)c1ccc(F)cc1O,53,,
Cc1ccc2oc(-c3ccc(OCCOCCOCCN=[N+]=[N-])cc3)cc(=O)c2c1,84,,
O=c1cc(-c2ccccc2)oc2cc(OCCN(Cc3ccccc3)Cc3cn(CCOCCOc4cccc(-c5oc6ccccc6c(=O)c5OCc5ccccc5)c4)nn3)ccc12,73,,
O=c1c(OCc2ccccc2)c(-c2ccc(OCCOCCn3cc(CNc4ccccc4)nn3)cc2)oc2ccccc12,91,,
Cc1ccc2oc(-c3ccc(OCCOCCOCCn4cc(CN5CCN(Cc6cn(CCOCCOCCOc7ccc(-c8cc(=O)c9cc(C)ccc9o8)cc7)nn6)CC5)nn4)cc3)cc(=O)c2c1,103,,
O=c1cc(-c2ccccc2)oc2cc(OCCCc3cn(CCOc4cccc5c(=O)cc(-c6ccccc6)oc45)nn3)ccc12,56,,
O=c1cc(-c2ccccc2)oc2cc(OCCOCCOCCn3cc(-c4cccc(-c5cn(CCOCCOCCOc6ccc7c(=O)cc(-c8ccccc8)oc7c6)nn5)c4)nn3)ccc12,74,,
O=c1cc(-c2ccccc2)oc2cc(OCCCCc3cn(CCOCCOc4cccc(-c5oc6ccccc6c(=O)c5OCc5ccccc5)c4)nn3)ccc12,62,,
C#CCCCCOc1ccc(/C=C/C(=O)c2ccccc2O)cc1,102,,
C#Cc1cccc(C#C)c1,84,,
C#CCCCOc1ccc(-c2cc(=O)c3cc(F)ccc3o2)cc1,81,,
O=c1cc(-c2ccc(OCCCc3cn(CCOCCOc4cccc(-c5oc6ccccc6c(=O)c5OCc5ccccc5)c4)nn3)cc2)oc2ccccc12,54,,
COc1cccc(COc2c(-c3ccc(OCCOCCn4cc(CN5CCN(Cc6cn(CCOCCOc7ccc(-c8oc9ccccc9c(=O)c8OCc8cccc(OC)c8)cc7)nn6)CC5)nn4)cc3)oc3ccccc3c2=O)c1,85,,
COc1cccc(COc2c(-c3ccc(OCCOCCn4cc(CCCOc5ccc6c(=O)cc(-c7ccccc7)oc6c5)nn4)cc3)oc3ccccc3c2=O)c1,78,,
O=c1c(OCc2ccccc2)c(-c2ccc(OCCOCCn3cc(CN(Cc4cn(CCOCCOc5ccc(-c6oc7ccccc7c(=O)c6OCc6ccccc6)cc5)nn4)Cc4cn(CCOCCOc5ccc(-c6oc7ccccc7c(=O)c6OCc6ccccc6)cc5)nn4)nn3)cc2)oc2ccccc12,77,,
O=c1cc(-c2ccccc2)oc2cc(OCCOCCOCCn3cc(CNc4ccccc4)nn3)ccc12,90,,
O=c1cc(-c2ccccc2)oc2cc(OCCOCc3cn(CCOCCOc4cccc(-c5oc6ccccc6c(=O)c5OCc5ccccc5)c4)nn3)ccc12,77,,
CCc1ccc(O)c(C(=O)/C=C/c2ccc(OCCCCc3cn(CCOCCOc4cccc(-c5oc6ccccc6c(=O)c5OCc5ccccc5)c4)nn3)cc2)c1,85,,
C#CCCCOc1ccc2c(=O)cc(-c3ccccc3)oc2c1,85,,
CCc1ccc(O)c(C(=O)/C=C/c2ccc(OCCCCc3cn(CCOCCOc4ccc(-c5oc6ccccc6c(=O)c5OCc5ccccc5)cc4)nn3)cc2)c1,69,,
O=C(/C=C/c1ccc(OCCCCc2cn(CCOc3cccc4c(=O)cc(-c5ccccc5)oc34)nn2)cc1)c1ccc(F)cc1O,73,,
Cc1ccc(C(=O)/C=C/c2ccc(OCCCCc3cn(CCOCCOc4ccc(-c5oc6ccccc6c(=O)c5OCc5ccccc5)cc4)nn3)cc2)c(O)c1,66,,
O=c1[nH]c(-c2ccc(OCCCc3cn(CCOCCOc4ccc(-c5oc6ccccc6c(=O)c5OCc5ccccc5)cc4)nn3)cc2)nc2ccccc12,64,,
